Source: ChEMBL document CHEMBL3632546 (Eur J Med Chem, 2015)
Active and inactive are the calls of the source. The calls are words filed in the database; no cut-off is given here.

Test system: Mus musculus
Assay: Antihypersensitive activity in po dosed double transgenic hypertensive mouse harboring human angiotensinogen and human renin genes assessed as maximum reduction of mean arterial blood pressure monitored 24 hrs post dose
Assay type: functional

| SMILES | Activity [mmHg] |
| --- | --- |
| COCCCOc1cc(C[C@@H](C[C@H](N)[C@@H](O)C[C@H](C(=O)NCC(C)(C)Cn2cc(CCO)nn2)C(C)C)C(C)C)ccc1OC.Cl | 40 |

Test system: Mus musculus
Assay: Antihypersensitive activity in po dosed double transgenic hypertensive mouse harboring human angiotensinogen and human renin genes assessed as time duration for sustained reduction of mean arterial blood pressure monitored 24 hrs post dose
Assay type: functional

| SMILES | Time [h] |
| --- | --- |
| COCCCOc1cc(C[C@@H](C[C@H](N)[C@@H](O)C[C@H](C(=O)NCC(C)(C)Cn2cc(CCO)nn2)C(C)C)C(C)C)ccc1OC.Cl | 14 |

Biological target: T1, Cathepsin E (Homo sapiens) (UniProt P14091)
T1 sequence (whole entry): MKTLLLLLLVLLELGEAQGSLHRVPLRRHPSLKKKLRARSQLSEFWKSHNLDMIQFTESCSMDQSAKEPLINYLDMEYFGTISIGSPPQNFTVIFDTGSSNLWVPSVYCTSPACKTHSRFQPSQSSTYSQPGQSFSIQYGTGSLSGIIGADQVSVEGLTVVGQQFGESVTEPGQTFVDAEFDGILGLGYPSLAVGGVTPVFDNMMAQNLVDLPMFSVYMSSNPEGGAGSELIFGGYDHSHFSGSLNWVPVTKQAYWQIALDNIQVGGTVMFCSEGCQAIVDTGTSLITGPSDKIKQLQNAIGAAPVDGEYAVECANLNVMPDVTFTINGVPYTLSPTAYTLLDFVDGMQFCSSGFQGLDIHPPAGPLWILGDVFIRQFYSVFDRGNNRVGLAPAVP
Assay: Inhibition of human recombinant cathepsin E preincubated for 30 mins followed by substrate addition measured after 15 mins by fluorescence analysis

| SMILES | inhibition |
| --- | --- |
| COCCCOc1cc(C[C@@H](C[C@H](N)[C@@H](O)C[C@H](C(=O)NCC(C)(C)Cn2cc(CCO)nn2)C(C)C)C(C)C)ccc1OC.Cl | inactive |

Biological target: Cathepsin D (Homo sapiens) (UniProt P07339)
Sequence (P07339 65-162 limits assumed): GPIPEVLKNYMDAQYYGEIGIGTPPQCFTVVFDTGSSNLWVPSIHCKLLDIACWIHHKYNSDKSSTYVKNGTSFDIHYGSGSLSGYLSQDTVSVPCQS
Sequence (P07339 169-412 limits assumed): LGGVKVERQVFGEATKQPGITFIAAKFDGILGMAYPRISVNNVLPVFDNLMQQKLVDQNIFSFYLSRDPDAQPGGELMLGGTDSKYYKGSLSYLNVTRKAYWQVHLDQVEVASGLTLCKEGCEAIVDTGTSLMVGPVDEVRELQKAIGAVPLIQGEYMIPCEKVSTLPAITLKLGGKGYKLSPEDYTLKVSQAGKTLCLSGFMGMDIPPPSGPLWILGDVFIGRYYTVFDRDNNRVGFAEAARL
Assay: Inhibition of human recombinant cathepsin D preincubated for 30 mins followed by substrate addition measured after 15 mins by fluorescence analysis

| SMILES | inhibition |
| --- | --- |
| COCCCOc1cc(C[C@@H](C[C@H](N)[C@@H](O)C[C@H](C(=O)NCC(C)(C)Cn2cc(CCO)nn2)C(C)C)C(C)C)ccc1OC.Cl | inactive |

Test system: Mus musculus
Assay: Antihypersensitive activity in double transgenic hypertensive mouse harboring human angiotensinogen and human renin genes assessed as reduction of mean arterial blood pressure at 17 to 34 umol/kg, po monitored 24 hrs post dose
Assay type: functional, organism-based

| SMILES | Activity |
| --- | --- |
| COCCCOc1cc(C[C@@H](C[C@H](N)[C@@H](O)C[C@H](C(=O)NCC(C)(C)Cn2cc(CCO)nn2)C(C)C)C(C)C)ccc1OC.Cl | Active |

Test system: Mus musculus
Assay: Antihypersensitive activity in double transgenic hypertensive mouse harboring human angiotensinogen and human renin genes assessed as reduction of mean arterial blood pressure at 8.5 umol/kg, po monitored 24 hrs post dose
Assay type: functional, organism-based

| SMILES | Activity |
| --- | --- |
| COCCCOc1cc(C[C@@H](C[C@H](N)[C@@H](O)C[C@H](C(=O)NCC(C)(C)Cn2cc(CCO)nn2)C(C)C)C(C)C)ccc1OC.Cl | Active |
| COCCCOc1cc(C[C@@H](C[C@H](N)[C@@H](O)C[C@H](C(=O)NCC(C)(C)C(N)=O)C(C)C)C(C)C)ccc1OC | Active |

Biological target: T2, Renin (Homo sapiens, UniProt P00797)
T2 sequence (P00797 whole entry): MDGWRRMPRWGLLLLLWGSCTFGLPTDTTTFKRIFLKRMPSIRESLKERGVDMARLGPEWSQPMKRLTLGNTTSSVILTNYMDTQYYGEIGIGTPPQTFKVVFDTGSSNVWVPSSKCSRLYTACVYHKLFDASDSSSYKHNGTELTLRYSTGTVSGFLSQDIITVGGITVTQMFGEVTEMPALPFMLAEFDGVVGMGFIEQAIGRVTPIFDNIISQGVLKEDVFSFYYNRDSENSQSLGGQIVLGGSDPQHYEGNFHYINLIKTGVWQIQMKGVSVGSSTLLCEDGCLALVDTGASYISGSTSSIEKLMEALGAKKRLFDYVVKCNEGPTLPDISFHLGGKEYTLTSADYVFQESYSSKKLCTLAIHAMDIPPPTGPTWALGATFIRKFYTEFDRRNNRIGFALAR
Assay: Inhibition of human recombinant renin preincubated for 30 mins followed by substrate addition measured after 15 mins by fluorescence analysis
How it was run: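 Fluorogenic renin kit (Ex/Em 490/520 nm). Reaction started with pre-warmed renin substrate (20 µM solution) and run 15 min at 37 °C. RFU read with substrate-only wells as background. Vehicle, buffer and peptide inhibitor (10 µM solution) controls included.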

| SMILES | IC50 [nM] |
| --- | --- |
| COCCCOc1cc(C[C@@H](C[C@H](N)[C@@H](O)C[C@H](C(=O)NCC(C)(C)Cc2ccc(OC(F)(F)F)cc2)C(C)C)C(C)C)ccc1OC | 13.4 |
| COCCCOc1cc(C[C@@H](C[C@H](N)[C@@H](O)C[C@H](C(=O)N[C@H](C)c2ccc(Br)cc2)C(C)C)C(C)C)ccc1OC | 33.7 |
| COCCCOc1cc(C[C@@H](C[C@H](N)[C@@H](O)C[C@H](C(=O)NCC(C)(C)Cn2cc(C3CC3)nn2)C(C)C)C(C)C)ccc1OC | 1.6 |
| COCCCOc1cc(C[C@@H](C[C@H](N)[C@@H](O)C[C@H](C(=O)NCC(C)(C)CCOc2ccccc2)C(C)C)C(C)C)ccc1OC | 8.5 |
| COCCCOc1cc(C[C@@H](C[C@H](N)[C@@H](O)C[C@H](C(=O)N[C@H](C)c2ccc(Cl)cc2)C(C)C)C(C)C)ccc1OC | 30 |
| COCCCOc1cc(C[C@@H](C[C@H](N)[C@@H](O)C[C@H](C(=O)NCC(C)(C)Cn2cc(C(C)O)nn2)C(C)C)C(C)C)ccc1OC (stereo partly drawn) | 1.1 |
| COCCCOc1cc(C[C@@H](C[C@H](N)[C@@H](O)C[C@H](C(=O)NCC(C)(C)Cc2cccc(OC)c2)C(C)C)C(C)C)ccc1OC | 12.3 |
| COCCCOc1cc(C[C@@H](C[C@H](N)[C@@H](O)C[C@H](C(=O)NCC(C)(C)Cn2cc(-c3ccc(C)cc3)nn2)C(C)C)C(C)C)ccc1OC | 13.1 |
| COCCCOc1cc(C[C@@H](C[C@H](N)[C@@H](O)C[C@H](C(=O)N[C@@H](C)c2ccc(Cl)cc2)C(C)C)C(C)C)ccc1OC | 15.2 |
| COCCCOc1cc(C[C@@H](C[C@H](N)[C@@H](O)C[C@H](C(=O)NCC(C)(C)Cn2ccnn2)C(C)C)C(C)C)ccc1OC | 2 |
| COCCCOc1cc(C[C@@H](C[C@H](N)[C@@H](O)C[C@H](C(=O)NCCc2ccccn2)C(C)C)C(C)C)ccc1OC | 2.6 |
| COCCCOc1cc(C[C@@H](C[C@H](N)[C@@H](O)C[C@H](C(=O)NCCc2ccccc2Cl)C(C)C)C(C)C)ccc1OC | 27.7 |
| COCCCOc1cc(C[C@@H](C[C@H](N)[C@@H](O)C[C@H](C(=O)NCC(C)(C)Cn2cc(CCO)nn2)C(C)C)C(C)C)ccc1OC.Cl | 0.7 |
| COCCCOc1cc(C[C@@H](C[C@H](N)[C@@H](O)C[C@H](C(=O)N[C@@H](C)c2ccc(Br)cc2)C(C)C)C(C)C)ccc1OC | 20.9 |
| COCCCOc1cc(C[C@@H](C[C@H](N)[C@@H](O)C[C@H](C(=O)NCC(C)(C)Cc2ccccc2F)C(C)C)C(C)C)ccc1OC | 9.2 |
| COCCCOc1cc(C[C@@H](C[C@H](N)[C@@H](O)C[C@H](C(=O)NCC(C)(C)Cn2cc(CN3CCCCC3)nn2)C(C)C)C(C)C)ccc1OC | 1 |
| COCCCOc1cc(C[C@@H](C[C@H](N)[C@@H](O)C[C@H](C(=O)NCC(C)(C)Cn2cc(C3(O)CCCC3)nn2)C(C)C)C(C)C)ccc1OC | 5.2 |
| CCCCc1cn(CC(C)(C)CNC(=O)[C@@H](C[C@H](O)[C@@H](N)C[C@H](Cc2ccc(OC)c(OCCCOC)c2)C(C)C)C(C)C)nn1 | 5.8 |
| COCCCOc1cc(C[C@@H](C[C@H](N)[C@@H](O)C[C@H](C(=O)NCC(C)(C)Cn2cc(CN(C)C)nn2)C(C)C)C(C)C)ccc1OC | 1.9 |
| COCCCOc1cc(C[C@@H](C[C@H](N)[C@@H](O)C[C@H](C(=O)NCC(C)(C)Cc2ccc(OC)cc2)C(C)C)C(C)C)ccc1OC | 10.2 |

| SMILES | IC50 [nM] |
| --- | --- |
| COCCCOc1cc(C[C@@H](C[C@H](N)[C@@H](O)C[C@H](C(=O)NCC(C)(C)Cn2cc(CN(C(C)C)C(C)C)nn2)C(C)C)C(C)C)ccc1OC | 2.7 |
| COCCCOc1cc(C[C@@H](C[C@H](N)[C@@H](O)C[C@H](C(=O)NCC(C)(C)Cc2cccc(Cl)c2)C(C)C)C(C)C)ccc1OC | 9.8 |
| COCCCOc1cc(C[C@@H](C[C@H](N)[C@@H](O)C[C@H](C(=O)NCC(C)(C)Cc2cc(F)ccc2F)C(C)C)C(C)C)ccc1OC | 12.4 |
| COCCCOc1cc(C[C@@H](C[C@H](N)[C@@H](O)C[C@H](C(=O)NCC(C)(C)Cc2ccc3ccccc3c2)C(C)C)C(C)C)ccc1OC | 11.2 |
| COCCCOc1cc(C[C@@H](C[C@H](N)[C@@H](O)C[C@H](C(=O)NCC(C)(C)Cn2cc(CN3CCOCC3)nn2)C(C)C)C(C)C)ccc1OC | 1.1 |
| CCCCCCc1cn(CC(C)(C)CNC(=O)[C@@H](C[C@H](O)[C@@H](N)C[C@H](Cc2ccc(OC)c(OCCCOC)c2)C(C)C)C(C)C)nn1 | 17.1 |
| COCCCOc1cc(C[C@@H](C[C@H](N)[C@@H](O)C[C@H](C(=O)NCC(C)(C)Cn2cc(CO)nn2)C(C)C)C(C)C)ccc1OC | 0.9 |
| COCCCOc1cc(C[C@@H](C[C@H](N)[C@@H](O)C[C@H](C(=O)NCCc2ccc3c(c2)OCO3)C(C)C)C(C)C)ccc1OC | 11 |
| COCCCOc1cc(C[C@@H](C[C@H](N)[C@@H](O)C[C@H](C(=O)NCCc2cccc(OC)c2)C(C)C)C(C)C)ccc1OC | 7.2 |
| COCCCOc1cc(C[C@@H](C[C@H](N)[C@@H](O)C[C@H](C(=O)NCC(C)(C)Cc2cccnc2)C(C)C)C(C)C)ccc1OC | 2.2 |
| COCCCOc1cc(C[C@@H](C[C@H](N)[C@@H](O)C[C@H](C(=O)NCC(C)(C)Cc2cccc(F)c2)C(C)C)C(C)C)ccc1OC | 9.8 |
| CCN(CC)Cc1cn(CC(C)(C)CNC(=O)[C@@H](C[C@H](O)[C@@H](N)C[C@H](Cc2ccc(OC)c(OCCCOC)c2)C(C)C)C(C)C)nn1 | 2.1 |
| COCCCOc1cc(C[C@@H](C[C@H](N)[C@@H](O)C[C@H](C(=O)NCC(C)(C)CCN2CCOCC2)C(C)C)C(C)C)ccc1OC | 1.8 |
| COCCCOc1cc(C[C@@H](C[C@H](N)[C@@H](O)C[C@H](C(=O)NCC(C)(C)Cc2ccccc2)C(C)C)C(C)C)ccc1OC | 34 |
| COCCCOc1cc(C[C@@H](C[C@H](N)[C@@H](O)C[C@H](C(=O)NCC(C)(C)Cn2cc(-c3ccccn3)nn2)C(C)C)C(C)C)ccc1OC | 1.5 |
| COCCCOc1cc(C[C@@H](C[C@H](N)[C@@H](O)C[C@H](C(=O)NCC(C)(C)Cc2c(F)cccc2F)C(C)C)C(C)C)ccc1OC | 16.1 |
| COCCCOc1cc(C[C@@H](C[C@H](N)[C@@H](O)C[C@H](C(=O)NCC(C)(C)CC2CCCCC2)C(C)C)C(C)C)ccc1OC | 15.5 |
| COCCCOc1cc(C[C@@H](C[C@H](N)[C@@H](O)C[C@H](C(=O)NCC(C)(C)Cn2cc(C(C)(C)C)nn2)C(C)C)C(C)C)ccc1OC | 7 |
| COCCCOc1cc(C[C@@H](C[C@H](N)[C@@H](O)C[C@H](C(=O)NCC(C)(C)Cn2cc(-c3ccccc3)nn2)C(C)C)C(C)C)ccc1OC | 5 |
| COCCCOc1cc(C[C@@H](C[C@H](N)[C@@H](O)C[C@H](C(=O)NCC(C)(C)Cc2ccncc2)C(C)C)C(C)C)ccc1OC | 1.5 |

Test system: Mus musculus
Assay: Antihypersensitive activity in po dosed double transgenic hypertensive mouse harboring human angiotensinogen and human renin genes assessed as reduction of mean arterial blood pressure monitored 24 hrs post dose
Assay type: functional, organism-based

| SMILES | Activity |
| --- | --- |
| COCCCOc1cc(C[C@@H](C[C@H](N)[C@@H](O)C[C@H](C(=O)NCC(C)(C)Cn2cc(CCO)nn2)C(C)C)C(C)C)ccc1OC.Cl | Dose-dependent effect |
